Activity calls are given as the source filed them. The rule behind the calls is not given here.

Data set [1] has as its system RAW264.7. The data set is described as follows: Antiinflammatory activity against mouse RAW264.7 cells assessed as inhibition of LPS-induced NO production measured after 24 hrs by Griess assay. Type of data set: functional, cell-based. Particulars: RAW264.7, 24 h. In outline:
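RAW 264.7 cells (1 × 10^5 cells/mL) are cultured 24 h, stimulated with LPS (100 ng/mL final), and treated with compounds from 100 μM downward for 24 h in DMEM with 10% FBS. Medium nitrite is measured by Griess reaction (sulfanilamide, naphthylethylenediamine, phosphoric acid, 10 min, room temperature, dark). Mean + SD from three independent experiments.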

Data set [2] deals with RAW264.7. Briefly: Cytotoxicity against mouse RAW264.7 cells assessed as reduction in cell viability at 3 to 100 uM incubated for 24 hrs by MTT assay. Type of data set: cell-based. To be noted: raw264.7, 24 h, dose 3-100 µM. In outline:
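RAW 264.7 cells are seeded at 1.0 × 10^4 per well and incubated overnight. Compounds are added at concentrations from 100 μM downward, with or without LPS (100 ng/mL), for 24 h. MTT (0.5 mg/mL) is added for 4 h and the formazan is dissolved in DMSO for the read-out.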

Data set [3] has as its system RAW264.7. The data set is described as follows: Antiinflammatory activity against mouse RAW264.7 cells assessed as inhibition of LPS-induced iNOS mRNA expression at 20 uM incubated for 8 hrs in presence of LPS by qRT-PCR analysis. Type of data set: functional, cell-based. In outline:
(§1)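 RAW 264.7 cells are grown 12 h in six-well plates, then exposed to LPS (100 ng/ml) plus compound for 8 h. Reverse transcription is followed by SYBR Green qPCR with GAPDH as internal control. Relative expression is calculated by 2^-ΔΔCT versus the untreated control. Mean + SD from three independent experiments.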

Data set [4] concerns RAW264.7. Briefly: Antiinflammatory activity against mouse RAW264.7 cells assessed as inhibition of LPS-induced COX2 mRNA expression at 20 uM incubated for 8 hrs in presence of LPS by qRT-PCR analysis. It is filed as functional, cell-based. In outline:
as §1

Data set [5] has as its system RAW264.7. Briefly: Antiinflammatory activity against mouse RAW264.7 cells assessed as inhibition of LPS-induced COX2 mRNA expression incubated for 8 hrs in presence of LPS by qRT-PCR analysis. Type of data set: functional, cell-based. Particulars: dose 0.31-20 µM. In outline: as §1
Data set [6] has as its system RAW264.7. The data set is described as follows: Antiinflammatory activity against mouse RAW264.7 cells assessed as decrease in LPS-induced TNF-alpha mRNA expression at 20 uM in presence of LPS by qRT-PCR analysis. It is filed as functional, cell-based. In outline: as §1
Data set [7] has as its system RAW264.7. Briefly: Antiinflammatory activity against mouse RAW264.7 cells assessed as inhibition of LPS-induced MCP-1 mRNA expression at 20 uM in presence of LPS by qRT-PCR analysis. Type of data set: functional, cell-based. Put shortly:
as §1

The subject of data set [8] is RAW264.7. Briefly: Antiinflammatory activity against mouse RAW264.7 cells assessed as inhibition of LPS-induced IL-6 production measured after 24 hrs in presence of LPS by ELISA. It is filed as functional, cell-based. To be noted: dose 0.31-20 µM. Put shortly:
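RAW 264.7 cells are seeded at 2 × 10^5 per well, grown 12 h, and given 100 ng/mL LPS with compound at 0.31 to 20 μM for 24 h. Supernatant IL-1β and IL-6 are quantified by ELISA. Mean + SD, n = 3.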

Data set [9] relates to RAW264.7. The data set is described as follows: Antiinflammatory activity against mouse RAW264.7 cells assessed as decrease in LPS-induced NF-kappB mRNA expression at 20 uM in presence of LPS by qRT-PCR analysis. Type of data set: functional, cell-based. Put shortly:
as §1

For data set [10], the system named is RAW264.7. Briefly: Antiinflammatory activity against mouse RAW264.7 cells assessed as decrease in LPS-induced NF-kappB mRNA expression in presence of LPS by qRT-PCR analysis. Particulars: dose 0.31-20 µM. Type of data set: functional, cell-based. Put shortly:
as §1

For data set [11], the system named is RAW264.7. Briefly: Inhibition of PI3K/Akt signaling in mouse RAW264.7 cells assessed as inhibition of LPS-induced Akt phosphorylation by measuring increase in Akt level at 1.25 uM in presence of LPS by western blot analysis. Type of data set: cell-based. In outline:
(§2)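 Lysates of LPS-stimulated RAW 264.7 cells (20–30 μg protein) are run on 10% SDS-PAGE, blotted, blocked with 5% milk, probed overnight at 4 °C (1:5,000), then detected with HRP secondary and ECL. Actin, GAPDH or H3 (nuclear fraction) serve as loading controls, with densitometry ratios. Blots are representative of three independent experiments; mean + SD (n = 3).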

The test system of data set [12] is RAW264.7. Briefly: Inhibition of PI3K/Akt signaling in mouse RAW264.7 cells assessed as inhibition of LPS-induced NFkappB p-p65 accumulation at 1.25 uM in presence of LPS by western blot analysis. Type of data set: cell-based. Put shortly:
as §2

Data set [13] relates to RAW264.7. Briefly: Inhibition of PI3K/Akt signaling in mouse RAW264.7 cells assessed as inhibition of LPS-induced NFkappB p-p65 accumulation in presence of LPS by western blot analysis. Particulars: dose 0.31-20 µM. Type of data set: cell-based. In outline: as §2
Data set [14] deals with Mus musculus. Briefly: Antiinflammatory activity against DSS-induced colitis C57BL/6 mouse model assessed as colon with intact structure with few inflammatory cells at 50 to 100 mg/kg, ip administered for 7 days by hematoxylin and eosin staining based microscopic analysis. Type of data set: functional, organism-based. Particulars: dose 50-100 mg/kg, time 7.0 day. Put shortly:
(§3)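 DSS colitis (3.5% DSS, male C57BL/6 mice, n=5 per group) with 7-day intraperitoneal dosing in saline/castor oil/ethanol/DMSO vehicle. Colons are fixed in formalin, paraffin-embedded and stained with H&E (viewed at 200X). Separately, sections undergo CD86 immunohistochemistry (citrate antigen retrieval, 3% H2O2 block, 1:200 primary and HRP secondary, hematoxylin counterstain) viewed at 400X.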

In data set [15] the test system is Mus musculus. Briefly: Antiinflammatory activity against DSS-induced colitis C57BL/6 mouse assessed as decrease in IL-1beta level in colon at 50 mg/kg, ip administered for 7 days. To be noted: time 7.0 day. Type of data set: functional, organism-based. In outline: (§4)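 Male C57BL/6 mice, 6 weeks old, 5 per group, given 3.5% DSS solution plus daily intraperitoneal drug (100 μL, in saline/castor oil/ethanol/DMSO 70:10:15:5) for 7 days. Colons collected after sacrifice. IL-1β is normalised per milligram of colonic protein. p-IκB-α and p-p65 in colonic protein are measured by Western blot. Bars give mean + SD.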

Data set [16] concerns Mus musculus. The data set is described as follows: Antiinflammatory activity against DSS-induced colitis C57BL/6 mouse assessed as decrease in IL-1beta level in colon at 25 mg/kg, ip administered for 7 days. It is filed as functional, organism-based. To be noted: time 7.0 day. In outline:
as §4

Data set [17] has as its system Mus musculus. The data set is described as follows: Antiinflammatory activity against DSS-induced colitis C57BL/6 mouse assessed as decrease in p-IkB alpha level in colon at 50 mg/kg, ip administered for 7 days by western blot analysis. It is filed as functional, organism-based. Particulars: time 7.0 day. In outline: as §4
The test system of data set [18] is Mus musculus. The data set is described as follows: Antiinflammatory activity against DSS-induced colitis C57BL/6 mouse assessed as decrease in p-p65 level in colon at 25 mg/kg, ip administered for 7 days by western blot analysis. Type of data set: functional, organism-based. To be noted: time 7.0 day. In outline:
as §4

Data set [19] deals with Mus musculus. The data set is described as follows: Antiinflammatory activity against DSS-induced colitis C57BL/6 mouse model assessed as reduction in scores of stool consistency and bleeding at 25 to 100 mg/kg, ip administered for 7 days by immunohistochemistry analysis. It is filed as functional, organism-based. To be noted: dose 25-100 mg/kg, time 7.0 day.
Data set [20] relates to Mus musculus. Briefly: Antiinflammatory activity against DSS-induced colitis C57BL/6 mouse model assessed as dispersed CD86-positive cells in colon at 25 to 100 mg/kg, ip administered for 7 days by hematoxylin and eosin staining based microscopic analysis. Type of data set: functional, organism-based. To be noted: dose 25-100 mg/kg, time 7.0 day. In outline: as §3

For the compound `C[C@]12CC[C@H]3[C@@H](CC=C4C[C@@H](O)CC[C@@]43C)[C@@H]1CC[C@@H]2C(=O)n1ccnc1`, the half-inhibitory concentration (IC50) in the data set with RAW264.7 [1] amounted to 6.67 µM. Moreover, the Activity result in the data set with RAW264.7 [2] was “Non-Toxic”; in the data set with RAW264.7 [5], “Dose-Dependent Effect”; with RAW264.7 [8] it was “Dose-Dependent Effect”; in the data set on RAW264.7 [10], “Dose-Dependent Effect”. For the same compound, the result in the data set with RAW264.7 [3], in the data set on RAW264.7 [4], in the data set with RAW264.7 [7], in the data set with RAW264.7 [9], in the data set on Mus musculus [14] and in the data set on Mus musculus [15] was Active. In addition, the result in the data set on Mus musculus [16], in the data set with Mus musculus [17], in the data set on Mus musculus [18], with Mus musculus [19] and in the data set with Mus musculus [20] was Active. For the same compound, in the data set with RAW264.7 [6], the outcome was inactive. The inhibition result with RAW264.7 [11] and in the data set with RAW264.7 [12] was “Active” throughout. For the same compound, the inhibition result in the data set with RAW264.7 [13] was “Dose-Dependent Effect”.

For the origin of these results see ChEMBL document CHEMBL4842317, “Discovery of novel 3-hydroxyandrosta-5,7-Diene-17-Carboxylic acid derivatives as anti-inflammatory bowel diseases (IBD) agents” (Eur J Med Chem, 2021).
